Where a chain is given by its changes, count along the chain named. Where “and” joins values, the source holds several entries; their conditions need not be identical. Equal values may be shown once. Read-outs that look alike come from different tables or passages of the source.
Assays:
[1] = test system: PKCδC1B L255K; details: cited from earlier work
[2] = test system: PKCδC1B L255D; details: in the presence or absence of PS; cited from earlier work
[3] = test system: PKCδC1B W252K; details: cited from earlier work
[4] = target: T1, PKCθC1B T243A (Mus musculus, UniProt Q02111, T243A); test: [3H]PDBu binding assay
T1 sequence (Q02111 232-281 T243A): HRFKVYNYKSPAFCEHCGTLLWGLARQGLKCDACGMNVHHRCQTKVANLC
Summary of the method: (§1)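 GST-cleaved mouse PKCθ C1B (residues 232–281), E. coli-expressed, affinity/gel-filtration purified. PEG-precipitation [3H]PDBu binding; Kd from saturable plus linear non-specific fit. Ki: [3H]PDBu at 2–5-fold each construct's Kd, DOG or SAG 1–100000 nM, dried from chloroform with phospholipid, sonicated. PS dependence: total phospholipid 100 μg/ml, PS 0–100%, remainder PC, relative to 100% PS. Means ± S.E.M., three independent experiments.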

[5] = target: T2, PKCθC1B wild-type (Mus musculus, UniProt Q02111); test: [3H]PDBu binding assay
T2 sequence (Q02111 232-281): T1 sequence (Q02111 232-281 T243A) with A12T
Summary of the method: as §1

[6] = test system: PKCδC1B; details: cited from earlier work
[7] = target: T3, PKCθC1B L255G (Mus musculus, UniProt Q02111, L255G); test: [3H]PDBu binding assay
T3 sequence (Q02111 232-281 L255G): T1 sequence (Q02111 232-281 T243A) with A12T, L24G
Summary of the method: as §1

[8] = test system: PKCδC1B Y238G; details: PKCδC1B mutant homologous to Y239A; ref Supplementary Table S1; cited from earlier work
[9] = test system: PKCδC1B L250K; details: cited from earlier work
[10] = test system: PKCδC1B L250R; details: cited from earlier work
[11] = test system: PKCδC1B W252G; details: PKCδC1B mutant homologous to W253G; ref Supplementary Table S1; cited from earlier work
[12] = target: T4, PKCθC1B Y239A (Mus musculus, UniProt Q02111, Y239A); test: [3H]PDBu binding assay
T4 sequence (Q02111 232-281 Y239A): T1 sequence (Q02111 232-281 T243A) with Y8A, A12T
Summary of the method: as §1

[13] = target: T5, PKCθC1B Q258G (Mus musculus, UniProt Q02111, Q258G); test: [3H]PDBu binding assay
T5 sequence (Q02111 232-281 Q258G): T1 sequence (Q02111 232-281 T243A) with A12T, Q27G
Summary of the method: as §1

[14] = target: T6, PKCθC1B W253G (Mus musculus, UniProt Q02111, W253G); test: [3H]PDBu binding assay
T6 sequence (Q02111 232-281 W253G): T1 sequence (Q02111 232-281 T243A) with A12T, W22G

[15] = test system: PKCδC1B L250D; details: in the presence or absence of PS; cited from earlier work
[16] = test system: PKCδC1B L254G; details: PKCδC1B mutant homologous to L255G; ref Supplementary Table S1; cited from earlier work

For `CCCC(=O)O[C@@H]1[C@@H](C)[C@@]2(O)[C@@H](C=C(CO)C[C@]3(O)C(=O)C(C)=C[C@@H]23)[C@@H]2C(C)(C)[C@]12OC(=O)CCC` [PDBu, phorbol 12,13-dibutyrate], the “reduction in PDBu binding” value ([1]; in the absence of lipid) is listed as 2.9 fold, the “reduction in PDBu binding” value ([1]; in the presence of lipid) is listed as 250 fold and the “effect of mutation on strong binding of PDBu” value [2] is listed as “completely abolished”. For the same compound, the “activity at 50% PS as percent of the maximum activity” value ([3]; 50% PS) was “approximately 55%”, the “binding affinity compared with the wild-type” value ([3]; in the absence of the PS) was “remained almost the same” and the “effect on PDBu binding compared with the wild-type” value ([3]; in the presence of PS) was 3 fold. For the same compound, the “PDBu binding at 50% PS relative to the level at 100% PS” value ([4]; PS/PC mixture, total phospholipid 100 μg/ml, T243A) was 98.2%, the “reduction in binding affinity compared with the wild-type” value (shortened to “reduction in binding affinity”) ([4]; T243A vs wild-type PKCθC1B (Kd for PDBu, Ki for DOG/SAG)) was 1.64 fold and the Kd ([4]; read-out: PDBu Kd, PKCθ C1B T243A, mean ± S.E.M.) was 0.64 ± 0.06 nM. The “[3H]PDBu binding at 5% PS” value ([5]; 5% PS in PS/PC, relative to binding at 100% PS) was “Approximately 30%”, the “[3H]PDBu binding in 100% PC” value ([5]; 100% PC (0% PS)) was “essentially no binding” and the “PDBu binding at 50% PS relative to the level at 100% PS” value ([5]; PS/PC mixture, total phospholipid 100 μg/ml, PKCθC1B) was 90.5%. For the same compound, the Kd ([5]; read-out: PDBu Kd, PKCθ C1B WT, mean ± S.E.M. of triplicate independent experiments) was 0.39 ± 0.2 nM, the “activity at 50% PS” value [6] was “approximately 100%” and the “reduction in binding affinity” value ([7]; L255G vs wild-type PKCθC1B (Kd for PDBu, Ki for DOG/SAG)) was 11.4 fold and 11 fold. For the same compound, the “PDBu binding at 50% PS relative to the level at 100% PS” value ([7]; PS/PC mixture, total phospholipid 100 μg/ml, L255G) was 92.8%, the “PS percentage giving maximal [3H]PDBu binding” value ([7]; PS/PC mixtures, L255G, decrease at 100% PS) was 50–75% and the Kd ([7]; read-out: PDBu Kd, PKCθ C1B L255G, mean ± S.E.M.) was 4.44 ± 0.56 nM. For the same compound, the “reduction in the binding affinity compared with the wild-type” value [8] was 60 fold, the “binding affinity compared with the wild-type” value ([9]; in the absence of the PS) was “remained almost the same” and the “effect on PDBu binding compared with the wild-type” value ([9]; in the presence of PS) was 3 fold. The “reduction in PDBu binding” value ([10]; in the absence of lipid) was 6.6 fold, the “reduction in PDBu binding” value ([10]; in the presence of lipid) was 340 fold and the “reduction in affinity for PDBu compared with the wild-type” value [11] was 31 fold. The “PDBu binding at 50% PS relative to the level at 100% PS” value ([12]; PS/PC mixture, total phospholipid 100 μg/ml, Y239A) was 130.7%, the “PS percentage giving maximal [3H]PDBu binding” value ([12]; PS/PC mixtures, Y239A, decrease at 100% PS) was 50–75% and the “reduction in binding affinity” value ([12]; Y239A vs wild-type PKCθC1B (Kd for PDBu, Ki for DOG/SAG)) was 8.51 fold and 9 fold. The Kd ([12]; read-out: PDBu Kd, PKCθ C1B Y239A, mean ± S.E.M.) was 3.32 ± 0.34 nM, the “PDBu binding at 50% PS relative to the level at 100% PS” value ([13]; PS/PC mixture, total phospholipid 100 μg/ml, Q258G) was 85.7% and the “reduction in binding affinity” value ([13]; Q258G vs wild-type PKCθC1B (Kd for PDBu, Ki for DOG/SAG)) was 1720 fold. The Kd ([13]; read-out: PDBu Kd, PKCθ C1B Q258G, mean ± S.E.M.) was 670 ± 150 nM, the “PDBu binding at 50% PS relative to the level at 100% PS” value ([14]; PS/PC mixture, total phospholipid 100 μg/ml, W253G) was 59.3% and the “reduction in binding affinity” value ([14]; W253G vs wild-type PKCθC1B (Kd for PDBu, Ki for DOG/SAG)) was 7.56 fold and 8 fold. The Kd ([14]; read-out: PDBu Kd, PKCθ C1B W253G, mean ± S.E.M.) was 2.95 ± 0.19 nM, the “effect of mutation on strong binding of PDBu” value [15] was “completely abolished” and the “reduction in affinity for PDBu compared with the wild-type” value [16] was greater than 1000 fold.

Source: paper PMC6988732 (The Biochemical journal, 2013)
